From ChEMBL document CHEMBL1799916, “Novel 3,5-bis(bromohydroxybenzylidene)piperidin-4-ones as coactivator-associated arginine methyltransferase 1 inhibitors: enzyme selectivity and cellular activity” (J Med Chem, 2011) come the findings set out here.

Test [1] addresses T1, Histone-lysine N-methyltransferase SETD7 (Homo sapiens, UniProt Q8WTS6).
T1 sequence (Q8WTS6 whole entry): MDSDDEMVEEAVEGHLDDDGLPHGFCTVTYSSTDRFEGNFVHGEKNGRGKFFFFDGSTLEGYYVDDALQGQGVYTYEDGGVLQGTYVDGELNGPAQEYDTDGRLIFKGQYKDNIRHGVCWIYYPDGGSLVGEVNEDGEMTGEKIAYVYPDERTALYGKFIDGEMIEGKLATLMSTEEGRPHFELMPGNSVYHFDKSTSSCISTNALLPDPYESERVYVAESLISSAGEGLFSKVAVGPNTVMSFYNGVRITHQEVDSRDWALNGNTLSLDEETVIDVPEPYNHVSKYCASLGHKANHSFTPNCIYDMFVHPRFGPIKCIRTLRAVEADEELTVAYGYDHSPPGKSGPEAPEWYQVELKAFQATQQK
Kind of test: Inhibition of SET7-mediated methylation of histone H3 after 90 mins by scintillation counting in presence of S-adenosyl-l-[methyl-3H]methionine.

The target in test [2] is T2, Histone-arginine methyltransferase CARM1 (Homo sapiens) (UniProt Q86X55).
T2 sequence (whole entry): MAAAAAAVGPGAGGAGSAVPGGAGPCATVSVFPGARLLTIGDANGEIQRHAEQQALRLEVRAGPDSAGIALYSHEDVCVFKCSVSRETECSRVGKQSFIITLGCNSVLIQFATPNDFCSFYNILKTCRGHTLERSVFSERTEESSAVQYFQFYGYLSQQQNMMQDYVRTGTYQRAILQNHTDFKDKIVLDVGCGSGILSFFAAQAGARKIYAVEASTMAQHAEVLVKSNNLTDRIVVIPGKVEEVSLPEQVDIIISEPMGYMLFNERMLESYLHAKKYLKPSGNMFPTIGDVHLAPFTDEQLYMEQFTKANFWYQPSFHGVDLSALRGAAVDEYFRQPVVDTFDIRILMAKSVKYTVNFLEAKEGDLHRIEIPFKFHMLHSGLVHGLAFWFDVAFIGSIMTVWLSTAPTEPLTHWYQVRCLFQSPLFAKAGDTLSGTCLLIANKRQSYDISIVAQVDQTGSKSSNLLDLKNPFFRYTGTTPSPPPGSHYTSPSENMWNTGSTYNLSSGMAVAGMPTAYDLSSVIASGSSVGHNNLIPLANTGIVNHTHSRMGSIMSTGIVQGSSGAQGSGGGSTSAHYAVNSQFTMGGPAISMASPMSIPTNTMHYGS
Briefly: Inhibition of CARM1-mediated methylation of PABP1 at 20 uM after 90 mins by scintillation counting in presence of S-adenosyl-l-[methyl-3H]methionine. In short, it runs like this:
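Recombinant CARM1 with PABP1 substrate in PBS pH 7.4 containing [³H]AdoMet, compound at 20 μM. Incubated 90 min at 30 °C, then SDS-PAGE, PVDF transfer and overnight film fluorography. Substrate bands cut out for scintillation counting.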

For test [3], the target named is Protein arginine N-methyltransferase 1 (Homo sapiens, UniProt Q99873). Briefly: Inhibition of PRMT1-mediated methylation of NPL3 after 90 mins by scintillation counting in presence of S-adenosyl-l-[methyl-3H]methionine.
Chain of Protein arginine N-methyltransferase 1 (Q99873 whole entry): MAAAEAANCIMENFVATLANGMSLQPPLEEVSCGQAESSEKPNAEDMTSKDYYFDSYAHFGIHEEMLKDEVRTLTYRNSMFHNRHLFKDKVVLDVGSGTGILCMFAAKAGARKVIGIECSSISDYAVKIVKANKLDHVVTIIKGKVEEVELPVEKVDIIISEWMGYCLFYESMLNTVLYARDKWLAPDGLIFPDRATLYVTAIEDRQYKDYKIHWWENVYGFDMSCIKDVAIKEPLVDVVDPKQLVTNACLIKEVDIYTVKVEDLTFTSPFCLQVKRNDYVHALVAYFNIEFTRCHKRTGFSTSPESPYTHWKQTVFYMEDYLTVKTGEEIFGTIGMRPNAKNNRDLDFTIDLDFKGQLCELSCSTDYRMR
For test [4], the target named is T3, Histone-arginine methyltransferase CARM1 (Homo sapiens, UniProt Q86X55).
T3 sequence (Q86X55 whole entry): T2 sequence (whole entry)
Briefly: Inhibition of CARM1-mediated methylation of PABP1 after 90 mins by scintillation counting in presence of S-adenosyl-l-[methyl-3H]methionine.

pIC50: −log10 of the molar value. Activity calls are given as the source filed them. The calls are words filed in the database; no cut-off is given here. Some results are limits rather than exact numbers.

For `Cc1ccc(CN2C/C(=C\c3ccc(O)c(Br)c3)C(=O)/C(=C/c3ccc(O)c(Br)c3)C2)cc1`, the pIC50 (as a rule, −log10 of the IC50, conventionally taken in molar units) in test [1] was below 3.48; in test [3], below 3.18; in test [4], 4.92. Also, in test [2], the inhibition result is “inactive”.
`O=C1/C(=C/c2ccc(O)c(Br)c2)CN(Cc2ccccc2Cl)C/C1=C\c1ccc(O)c(Br)c1`: the pIC50 is below 3.18 in test [1], below 3.18 in test [3] and 4.90 in test [4].
`O=C1/C(=C/c2ccc(O)c(Br)c2)CN(Cc2ccc(Cl)cc2)C/C1=C\c1ccc(O)c(Br)c1`: the pIC50 was below 3.22 in test [1], below 3.18 in test [3] and 4.91 in test [4].
Consider `COc1cccc(CN2C/C(=C\c3ccc(O)c(Br)c3)C(=O)/C(=C/c3ccc(O)c(Br)c3)C2)c1`, for which the inhibition entry in test [2] was “inactive”.
Turning to `COc1ccccc1CN1C/C(=C\c2ccc(O)c(Br)c2)C(=O)/C(=C/c2ccc(O)c(Br)c2)C1`, the inhibition result in test [2] is “inactive”.
`O=C1/C(=C/c2ccc(O)c(Br)c2)CN(CCc2ccccc2)C/C1=C\c1ccc(O)c(Br)c1`: the figures for the pIC50 in test [1], in test [3] and in test [4] were below 3.18, below 3.18 and 4.83, respectively.
Turning to `O=C1/C(=C/c2ccc(O)c(Br)c2)CN(CCCc2ccccc2)C/C1=C\c1ccc(O)c(Br)c1`, the values for the pIC50 in test [1], in test [3] and in test [4] were below 3.18, below 3.18 and 4.80, respectively. For the same compound, the inhibition entry in test [2] was “inactive”.
Consider `Cc1ccccc1CN1C/C(=C\c2ccc(O)c(Br)c2)C(=O)/C(=C/c2ccc(O)c(Br)c2)C1`, for which the pIC50 is below 3.18 in test [1], below 3.18 in test [3] and 4.99 in test [4].
Turning to `COc1ccc(CN2C/C(=C\c3ccc(O)c(Br)c3)C(=O)/C(=C/c3ccc(O)c(Br)c3)C2)cc1`, the inhibition entry in test [2] is “inactive”.
